Experimental data as given in ChEMBL document CHEMBL5321263, “Metabolomics-Guided Discovery, Isolation, Structure Elucidation, and Bioactivity of Myropeptins C-E from Myrothecium inundatum” (J Nat Prod, 2023).
Converted amounts (≈) assume the structure as drawn. The source made the active and inactive calls. The calls are words filed in the database; no cut-off is given here. Where a SMILES comes first, the peptide text is derived from it. [ ]: non-standard residue; d: D form. The star is where a group is joined. Lauroyl = CCCCCCCCCCCC(=O)*; Decanoyl = CCCCCCCCCC(=O)*; Aib = CC(C)(N)C(=O)O; βAla = NCCC(=O)O

What was measured:
[Candida] auris = Antimicrobial activity against Candida auris CDCB11903 measured after 16 hrs by CLSI protocol based method; format: functional; conditions: Candidozyma auris
Staphylococcus aureus [1] = experiment: Antimicrobial activity against Staphylococcus aureus ATCC 25923 measured after 16 hrs by CLSI protocol based method; format: functional
OVCAR-8 = experiment: Antiproliferative activity against human OVCAR-8 cells measured after 24 hrs by MTT assay; format: functional; conditions: read-out: LC50 (the source's name)
Staphylococcus aureus [2] = experiment: Antimicrobial activity against methicillin resistant Staphylococcus aureus ATCC BAA41 measured after 16 hrs by CLSI protocol based method; format: functional
Staphylococcus aureus [3] = experiment: Antimicrobial activity against multidrug resistant Staphylococcus aureus ATCC BAA-44 measured after 16 hrs by CLSI protocol based method; format: functional
MDA-MB-231 = experiment: Antiproliferative activity against human MDA-MB-231 cells measured after 24 hrs by MTT assay; format: functional, cell-based; conditions: MDA-MB-231, 24 h
Method in brief: (§1)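 MTT read-out after 24 h; HCT-116 (7000 cells/well) or MDA-MB-231 (8000 cells/well) in DMEM with 10% FBS, 37 °C, 5% CO2, plated overnight before dosing; MTT 0.5 mg/ml final, 2 h at 37 °C; formazan dissolved in DMSO, A550; vehicle (0.5% DMSO) set as 100% growth; biological triplicates, two technical replicates.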

HCT-116 = experiment: Antiproliferative activity against human HCT-116 cells measured after 24 hrs by MTT assay; format: functional, cell-based; conditions: HCT-116, 24 h; method in brief: as §1
SK-MEL-5 [4] = experiment: Induction of calcium influx in human SK-MEL-5 cells assessed as increase in fluorescence at 1 to 4 uM measured upto 120 secs by fluorescence based assay; format: functional, cell-based; conditions: dose 1-4 µM, time <= 120.0 sec
SK-MEL-5 [5] = experiment: Induction of mitochondrial membrane potential in human SK-MEL-5 cells assessed as reduction in accumulation of dye at 1 uM measured after 30 mins by […] staining based confocal microscopy analysis; format: functional, cell-based
Method in brief: (§2)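 SK-Mel-5 on poly-L-lysine-coated coverslips, 24 h; 30 min at 37 °C with 2 μM MitoOrange, 0.1% Hoechst 33342 and 1 μM compound, 0.1% DMSO or 50 μM FCCP; washed in warm PBS with CaCl2/MgCl2; confocal imaging, 20x objective, transmitted light plus MitoOrange CMTMRos and Hoechst channels.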

SK-MEL-5 [6] = experiment: Induction of apoptosis in human SK-MEL-5 cells assessed as early apoptosis at 1 to 4 uM measured after 3 hrs by Annexin V-FITC/propidium iodide staining based flow cytometric analysis; format: functional, cell-based; conditions: dose 1-4 µM
Method in brief: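 SK-Mel-5 (1 × 10^6 cells per T25) grown 24 h, then treated 3 h in medium at 1 or 4 μM; 0.5% DMSO vehicle, 5 μM camptothecin control; trypsinised, washed, stained with FITC-annexin V and propidium iodide 15 min at RT in the dark, analysed by flow cytometry within 1 h.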

SK-MEL-5 [7] = experiment: Induction of apoptosis in human SK-MEL-5 cells assessed as membrane blebbing at 1 uM measured after 30 mins by confocal microscopy based analysis; format: functional, cell-based; method in brief: as §2
[8] = Toxicity in zebra fish AB embryo assessed as mortality incubated for 48 hrs; set-up: species or system Danio rerio; conditions: zebrafish
[9] = Toxicity in human SK-MEL-5 cells assessed as calcium influx-mediated cell rupture at 16 uM measured upto 120 secs by fluorescence based analysis; conditions: sk-mel-5, 2 min, time < 120 sec
[10] = Hemolytic activity in sheep erythrocytes assessed as hemolysis incubated for 1 hr by microplate reader based analysis; format: toxicity, cell-based, Ovis aries, Erythrocyte
Method in brief: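 Defibrinated sheep blood washed 3× in PBS, diluted 1:500 (~8×10^7 cells/mL); 190 μL suspension plus 10 μL 20-fold compound stock in PBS + 0.5% DMSO, 1 h at 37 °C; centrifuged, supernatant OD450; 0.1% Triton X-100 positive control; three independent experiments.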

[11] = Toxicity in zebra fish AB embryo assessed as mortality at 10 uM incubated for 48 hrs relative to control; set-up: species or system Danio rerio; conditions: zebrafish, read-out: Activity
[12] = Toxicity in zebra fish AB embryo assessed as mortality at 50 uM incubated for 48 hrs relative to control; set-up: species or system Danio rerio; conditions: zebrafish, read-out: Activity

Row | Compound | MIC ([Candida] auris) [µg/mL] | MIC (Staphylococcus aureus [1]) [µg/mL] | MIC (Staphylococcus aureus [2]) [µg/mL] | MIC (Staphylococcus aureus [3]) [µg/mL] | IC50 (MDA-MB-231) [µM] | IC50 (HCT-116) [µM] | IC50 at 1 h [10] [µM] | further results
1 | CCCCCCCCCCCC(=O)NC(C)(C)C(=O)N1CCC[C@H]1C(=O)NC(C)(C)C(=O)NC(C)(C)C(=O)N1CCC[C@H]1C(=O)NC(C)(C)C(=O)NC(C)(C)C(=O)N1CCC[C@H]1C(=O)N[C@@H](C)C(=O)NC(C)(C)C(=O)NCCC(=O)N[C@@H](C)C(=O)NC(C)(C)C(=O)NC(C)(C)C(=O)NCCC(=O)NC(C)(C)C(=O)NC(C)(C)C(=O)NC(C)(C)C(=O)N[C@@H](C)C(=O)NCCC(=O)O [listing 1 of 2 here] | 4 (≈ 2.16 µM) | 4 (≈ 2.16 µM) | 4 (≈ 2.16 µM) | 4 (≈ 2.16 µM) | – | – | – | CC50 (OVCAR-8): > 16 µM
2 | CCCCCCCCCCCC(=O)NC(C)(C)C(=O)N1CCC[C@H]1C(=O)NC(C)(C)C(=O)NC(C)(C)C(=O)N1CCC[C@H]1C(=O)NC(C)(C)C(=O)NC(C)(C)C(=O)N1CCC[C@H]1C(=O)NC(C)(C)C(=O)NC(C)(C)C(=O)NCCC(=O)N[C@@H](C)C(=O)NC(C)(C)C(=O)NC(C)(C)C(=O)NCCC(=O)NC(C)(C)C(=O)NC(C)(C)C(=O)NC(C)(C)C(=O)N[C@@H](C)C(=O)NCCC(=O)O (Lauroyl-[Aib]P[Aib][Aib]P[Aib][Aib]P[Aib][Aib][βAla]A[Aib][Aib][βAla][Aib][Aib][Aib]A[βAla]-OH) [listing 1 of 2 here] | 16 (≈ 8.56 µM) | 4 (≈ 2.14 µM) | 8 (≈ 4.28 µM) | 8 (≈ 4.28 µM) | – | – | – | –
3 | COc1cccc2c1[C@H](OC)[C@]13O[C@@]1(C2=O)[C@H](O)[C@H](C)[C@@](O)(C(=O)[C@@H]1O[C@H]1C)[C@@H]3O | – | – | – | – | 0.6 | 1.3 | – | –
4 | C[C@H](CCC(=O)O)C[C@H](C)C[C@H](C)C(=O)/C=C(\O)[C@H](C)C[C@H](C)C/C=C/[C@@H](C)[C@@H](O)[C@@H](C)[C@@H](O)C[C@@H]1CC[C@@](C)([C@H]2CC[C@@](C)([C@@H](C)O)O2)O1 | – | – | – | – | – | – | – | Activity (SK-MEL-5 [4]): Active
5 | CCCCCCCCCC(=O)NC(C)(C)C(=O)N1CCC[C@H]1C(=O)NC(C)(C)C(=O)NC(C)(C)C(=O)N1CCC[C@H]1C(=O)NC(C)(C)C(=O)NC(C)(C)C(=O)N1CCC[C@H]1C(=O)NC(C)(C)C(=O)NC(C)(C)C(=O)NCCC(=O)N[C@@H](C)C(=O)NC(C)(C)C(=O)NC(C)(C)C(=O)NCCC(=O)NC(C)(C)C(=O)NC(C)(C)C(=O)NC(C)(C)C(=O)N[C@@H](C)C(=O)NCCC(=O)O (Decanoyl-[Aib]P[Aib][Aib]P[Aib][Aib]P[Aib][Aib][βAla]A[Aib][Aib][βAla][Aib][Aib][Aib]A[βAla]-OH) [listing 1 of 2 here] | 16 (≈ 8.69 µM) | 16 (≈ 8.69 µM) | 16 (≈ 8.69 µM) | 16 (≈ 8.69 µM) | – | – | – | –
6 | CCCCCCCCCCCC(=O)NC(C)(C)C(=O)N1CCC[C@@H]1C(=O)NC(C)(C)C(=O)NC(C)(C)C(=O)N1CCC[C@@H]1C(=O)NC(C)(C)C(=O)NC(C)(C)C(=O)N1CCC[C@H]1C(=O)N[C@@H](C)C(=O)NC(C)(C)C(=O)NCCC(=O)N[C@@H](C)C(=O)NC(C)(C)C(=O)NC(C)(C)C(=O)NCCC(=O)NC(C)(C)C(=O)NC(C)(C)C(=O)NC(C)(C)C(=O)N[C@@H](C)C(=O)NCCC(=O)O | – | – | – | – | – | – | – | Activity (SK-MEL-5 [5]): Active; Activity (SK-MEL-5 [6]): Active; Activity (SK-MEL-5 [7]): inactive
7 | CCCCCCCCCC(=O)NC(C)(C)C(=O)N1CCC[C@H]1C(=O)NC(C)(C)C(=O)NC(C)(C)C(=O)N1CCC[C@H]1C(=O)NC(C)(C)C(=O)NC(C)(C)C(=O)N1CCC[C@H]1C(=O)N[C@@H](C)C(=O)NC(C)(C)C(=O)NCCC(=O)N[C@@H](C)C(=O)NC(C)(C)C(=O)NC(C)(C)C(=O)NCCC(=O)NC(C)(C)C(=O)NC(C)(C)C(=O)NC(C)(C)C(=O)N[C@@H](C)C(=O)NCCC(=O)O (Decanoyl-[Aib]P[Aib][Aib]P[Aib][Aib]PA[Aib][βAla]A[Aib][Aib][βAla][Aib][Aib][Aib]A[βAla]-OH) [listing 1 of 2 here] | 16 (≈ 8.76 µM) | 16 (≈ 8.76 µM) | 16 (≈ 8.76 µM) | 16 (≈ 8.76 µM) | – | – | – | –
8 | CCCCCCCCCCCC(=O)NC(C)(C)C(=O)N1CCC[C@H]1C(=O)NC(C)(C)C(=O)NC(C)(C)C(=O)N1CCC[C@H]1C(=O)NC(C)(C)C(=O)NC(C)(C)C(=O)N1CCC[C@H]1C(=O)N[C@@H](C)C(=O)NC(C)(C)C(=O)NCCC(=O)N[C@@H](C)C(=O)NC(C)(C)C(=O)NC(C)(C)C(=O)NCCC(=O)NC(C)(C)C(=O)NC(C)(C)C(=O)NC(C)(C)C(=O)N[C@@H](C)C(=O)NCCC(=O)O [listing 2 of 2 here] | – | – | – | – | 1.5 | 1.2 | 1.5 | EC50 at 48 h [8]: 5 µM; Activity [9]: Toxic; mortality at 48 h, 10 µM [11]: 100%
9 | CCCCCCCCCC(=O)NC(C)(C)C(=O)N1CCC[C@H]1C(=O)NC(C)(C)C(=O)NC(C)(C)C(=O)N1CCC[C@H]1C(=O)NC(C)(C)C(=O)NC(C)(C)C(=O)N1CCC[C@H]1C(=O)NC(C)(C)C(=O)NC(C)(C)C(=O)NCCC(=O)N[C@@H](C)C(=O)NC(C)(C)C(=O)NC(C)(C)C(=O)NCCC(=O)NC(C)(C)C(=O)NC(C)(C)C(=O)NC(C)(C)C(=O)N[C@@H](C)C(=O)NCCC(=O)O (Decanoyl-[Aib]P[Aib][Aib]P[Aib][Aib]P[Aib][Aib][βAla]A[Aib][Aib][βAla][Aib][Aib][Aib]A[βAla]-OH) [listing 2 of 2 here] | – | – | – | – | 8.2 | 6.1 | 10 | –
10 | NC[C@H]1O[C@H](O[C@H]2[C@H](O)[C@@H](O[C@H]3O[C@H](CO)[C@@H](O)[C@H](N)[C@H]3O)[C@H](N)C[C@@H]2N)[C@H](O)[C@@H](O)[C@@H]1O [KANAMYCIN] | – | 1 (≈ 2.06 µM) | – | – | – | – | – | –
11 | CCCCCCCCCC(=O)NC(C)(C)C(=O)N1CCC[C@H]1C(=O)NC(C)(C)C(=O)NC(C)(C)C(=O)N1CCC[C@H]1C(=O)NC(C)(C)C(=O)NC(C)(C)C(=O)N1CCC[C@H]1C(=O)N[C@@H](C)C(=O)NC(C)(C)C(=O)NCCC(=O)N[C@@H](C)C(=O)NC(C)(C)C(=O)NC(C)(C)C(=O)NCCC(=O)NC(C)(C)C(=O)NC(C)(C)C(=O)NC(C)(C)C(=O)N[C@@H](C)C(=O)NCCC(=O)O (Decanoyl-[Aib]P[Aib][Aib]P[Aib][Aib]PA[Aib][βAla]A[Aib][Aib][βAla][Aib][Aib][Aib]A[βAla]-OH) [listing 2 of 2 here] | – | – | – | – | 9.2 | 5.2 | 7 | mortality at 48 h, 50 µM [12]: 100%; EC50 at 48 h [8]: 30 µM
12 | CC[C@H](C)C[C@H](C)CCCCCCCCC(=O)N[C@H]1C[C@@H](O)[C@@H](NCCN)NC(=O)[C@@H]2[C@@H](O)CCN2C(=O)[C@H]([C@H](O)CCN)NC(=O)[C@H]([C@H](O)[C@@H](O)c2ccc(O)cc2)NC(=O)[C@@H]2C[C@@H](O)CN2C(=O)[C@H]([C@@H](C)O)NC1=O [CASPOFUNGIN] | 2 (≈ 1.83 µM) | – | – | – | – | – | – | –
13 | CCCCCCCCCCCC(=O)NC(C)(C)C(=O)N1CCC[C@H]1C(=O)NC(C)(C)C(=O)NC(C)(C)C(=O)N1CCC[C@H]1C(=O)NC(C)(C)C(=O)NC(C)(C)C(=O)N1CCC[C@H]1C(=O)NC(C)(C)C(=O)NC(C)(C)C(=O)NCCC(=O)N[C@@H](C)C(=O)NC(C)(C)C(=O)NC(C)(C)C(=O)NCCC(=O)NC(C)(C)C(=O)NC(C)(C)C(=O)NC(C)(C)C(=O)N[C@@H](C)C(=O)NCCC(=O)O (Lauroyl-[Aib]P[Aib][Aib]P[Aib][Aib]P[Aib][Aib][βAla]A[Aib][Aib][βAla][Aib][Aib][Aib]A[βAla]-OH) [listing 2 of 2 here] | – | – | – | – | 11.1 | 9.5 | 2 | –
